Assay results published in ChEMBL document CHEMBL2169833, “Solubility-driven optimization of phosphodiesterase-4 inhibitors leading to a clinical candidate” (J Med Chem, 2012).
pIC50: −log10 of the molar value. In brackets after ≈: the same amount, converted by molar mass.

Tests used:
[1] = target: 3',5'-cyclic-AMP phosphodiesterase 4D (Homo sapiens, UniProt Q08499); assay: Inhibition of human PDE4D-mediated [3H]CAMP hydrolysis after 30 to 60 mins by scintillation proximity assay
How it was run: (§1)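 Enzyme was diluted in 10 mM Tris-HCl pH 7.5 with 1 mM EDTA to give 10–30% substrate hydrolysis. Substrate was [3H]-cAMP (0.1 μCi) with 1 μM cAMP. Inhibitors were tested at 10 concentrations with 1% DMSO, 30−60 min at room temperature, stopped with PDE SPA beads and counted. IC50 came from curves. Mean of ≥2 experiments in duplicate, SEM where n ≥ 3.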

[2] = Tmax in ferret at 3.42 umol/kg, ig; format: ADME, organism-based, Mustela putorius furo; details: in vivo, po
How it was run: (§2)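 Ferret PK after intragastric dosing as a solution in PEG200/saline (50/50, v/v) at 3.42 μmol/kg, with one compound at 2.98 μmol/kg. Plasma levels were measured. Detection limits were 0.5 μM for roflumilast and <0.02 μM for its N-oxide metabolite.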

[3] = target: Phosphodiesterase 4 (Homo sapiens, UniProt P27815+Q08499+Q07343+Q08493); assay: Inhibition of PDE4 in human PBMC assessed as inhibition of LPS-induced TNFalpha production incubated for 10 mins prior to LPS-challenge measured after 20 hrs by sandwich ELISA
How it was run: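 Human PBMC were isolated from normal donors by Ficoll−Hypaque and grown at 1 × 10⁶ cells/mL in RPMI1640 with 10% FCS. Compound was preincubated 10 min, then LPS added (10 ng/mL, stock added). Cells were incubated 20 h at 37 °C in 5% CO₂. Supernatant TNF-α was measured by sandwich ELISA at OD405 (sensitivity ~10 pg/mL). IC50 came from inhibition curves.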

[4] = AUC total in ferret at 3.42 umol/kg, ig; format: ADME, organism-based, Mustela putorius furo; details: plasma, po; how it was run: as §2
[5] = test system: Rattus norvegicus; assay: Antiinflammatory activity in po dosed ovalbumin-sensitized Brown Norway rat assessed as inhibition of ovalbumin-induced eosinophil influx into BALF administered 2 hrs prior to ovalbumin-challenge measured after 24 hrs; format: functional
How it was run: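 Brown Norway rats were actively sensitized and dosed orally at 0.3, 1 or 3 mg/kg, or with vehicle PEG200:saline 1:1, 2 h before inhaled ovalbumin challenge. Saline-challenged rats served as controls. Eosinophils were counted in BAL fluid 24 h after challenge. Mean ± SEM, 5−10 animals per group. ED50 was estimated.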

[6] = Half life in ferret at 3.42 umol/kg, ig; format: ADME, organism-based, Mustela putorius furo; details: in vivo, po; how it was run: as §2
[7] = target: 3',5'-cyclic-AMP phosphodiesterase 4A (Homo sapiens, UniProt P27815); assay: Inhibition of human PDE4A-mediated [3H]CAMP hydrolysis after 30 to 60 mins by scintillation proximity assay; how it was run: as §1
[8] = Thermodynamic aqueous solubility of the compound at pH 6.8; format: physicochemical; details: buffer; for solubility thermodynamic: read-out: Therm_solubility
[9] = target: 3',5'-cyclic-AMP phosphodiesterase 4B (Homo sapiens, UniProt Q07343); assay: Inhibition of human PDE4B-mediated [3H]CAMP hydrolysis after 30 to 60 mins by scintillation proximity assay; how it was run: as §1
[10] = Cmax in ferret at 3.42 umol/kg, ig; format: ADME, organism-based, Mustela putorius furo; parameters: dose 3.42 umol/kg, route intragastric; details: in vivo, po; how it was run: as §2
[11] = test system: Mustela putorius furo; assay: Toxicity in ferret assessed as emesis at 0.075 to 4.8 mg/kg, po after 4 hrs; format: organism-based; parameters: dose 0.075-4.8 mg/kg, route oral; details: in vivo
[12] = Oral bioavailability in rat at 4.2 umol/kg; format: ADME, organism-based; details: in vivo, 4.2 umol/kg
How it was run: (§3)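 Rat PK after iv and po dosing, some compounds given as the potassium or sodium salt. Vehicle was PBS or 25/75 PEG200/PBS. Dose matched formulation strength: iv 1.05, 2.1 or 4.2 μmol/kg; po 2.1 or 4.2 μmol/kg. For some compounds iv and po used the same dose (2.1 or 4.2 μmol/kg).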

[13] = Clearance in rat at 1.05 umol/kg, iv; format: ADME, organism-based; details: in vivo; how it was run: as §3
[14] = Cmax in rat at 2.1 umol/kg, po; format: ADME, organism-based; parameters: dose 2.1 umol/kg, route oral; details: in vivo; how it was run: as §3
[15] = Tmax in rat at 2.1 umol/kg, po; format: ADME, organism-based; details: in vivo; how it was run: as §3
[16] = Volume of distribution at steady state in rat at 1.05 umol/kg, iv; format: ADME, organism-based; details: in vivo, read-out: Vdss; how it was run: as §3
[17] = (§4) Oral bioavailability in rat at 2.1 umol/kg; format: ADME, organism-based; details: in vivo, 2.1 umol/kg; how it was run: as §3
[18] = AUC total in rat at 2.1 umol/kg, po; format: ADME, organism-based, Plasma; details: plasma, 2.1 umol/kg; how it was run: as §3
[19] = Half life in rat at 2.1 umol/kg, po; format: ADME, organism-based; details: in vivo; how it was run: as §3
[20] = Tmax in rat at 4.2 umol/kg, po; format: ADME, organism-based; details: in vivo; how it was run: as §3
[21] = AUC total in rat at 4.2 umol/kg, po; format: ADME, organism-based, Plasma; details: plasma, 4.2 umol/kg; how it was run: as §3
[22] = Cmax in rat at 4.2 umol/kg, po; format: ADME, organism-based; parameters: dose 4.2 umol/kg, route oral; details: in vivo; how it was run: as §3
[23] = Clearance in rat at 4.2 umol/kg, iv; format: ADME, organism-based; details: in vivo; how it was run: as §3
[24] = Half life in rat at 4.2 umol/kg, po; format: ADME, organism-based; details: in vivo; how it was run: as §3
[25] = Volume of distribution at steady state in rat at 4.2 umol/kg, iv; format: ADME, organism-based; details: in vivo, read-out: Vdss; how it was run: as §3
[26] = test system: Rattus norvegicus; assay: as §4; format: ADME, organism-based; details: in vivo; how it was run: as §3

Chain of 3',5'-cyclic-AMP phosphodiesterase 4B (Q07343 whole entry): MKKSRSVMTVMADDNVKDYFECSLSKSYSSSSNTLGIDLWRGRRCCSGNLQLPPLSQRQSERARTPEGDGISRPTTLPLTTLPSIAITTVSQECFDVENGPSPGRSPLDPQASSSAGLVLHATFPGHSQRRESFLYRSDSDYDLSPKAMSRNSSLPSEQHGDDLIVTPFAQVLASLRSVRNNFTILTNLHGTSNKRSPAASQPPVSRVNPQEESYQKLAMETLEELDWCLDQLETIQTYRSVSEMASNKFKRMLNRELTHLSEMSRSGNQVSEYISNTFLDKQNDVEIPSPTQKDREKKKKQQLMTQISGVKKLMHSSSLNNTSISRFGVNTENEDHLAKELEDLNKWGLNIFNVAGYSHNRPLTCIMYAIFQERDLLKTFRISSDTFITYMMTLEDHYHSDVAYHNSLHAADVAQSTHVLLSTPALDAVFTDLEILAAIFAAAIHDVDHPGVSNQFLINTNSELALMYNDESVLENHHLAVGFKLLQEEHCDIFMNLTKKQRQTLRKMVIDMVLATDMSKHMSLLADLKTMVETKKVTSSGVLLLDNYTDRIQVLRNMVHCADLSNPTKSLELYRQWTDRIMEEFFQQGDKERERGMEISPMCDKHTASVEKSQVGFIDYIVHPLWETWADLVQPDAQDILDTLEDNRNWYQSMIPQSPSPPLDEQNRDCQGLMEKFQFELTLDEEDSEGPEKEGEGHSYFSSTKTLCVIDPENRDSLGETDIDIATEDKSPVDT
Chain of 3',5'-cyclic-AMP phosphodiesterase 4A (P27815 whole entry): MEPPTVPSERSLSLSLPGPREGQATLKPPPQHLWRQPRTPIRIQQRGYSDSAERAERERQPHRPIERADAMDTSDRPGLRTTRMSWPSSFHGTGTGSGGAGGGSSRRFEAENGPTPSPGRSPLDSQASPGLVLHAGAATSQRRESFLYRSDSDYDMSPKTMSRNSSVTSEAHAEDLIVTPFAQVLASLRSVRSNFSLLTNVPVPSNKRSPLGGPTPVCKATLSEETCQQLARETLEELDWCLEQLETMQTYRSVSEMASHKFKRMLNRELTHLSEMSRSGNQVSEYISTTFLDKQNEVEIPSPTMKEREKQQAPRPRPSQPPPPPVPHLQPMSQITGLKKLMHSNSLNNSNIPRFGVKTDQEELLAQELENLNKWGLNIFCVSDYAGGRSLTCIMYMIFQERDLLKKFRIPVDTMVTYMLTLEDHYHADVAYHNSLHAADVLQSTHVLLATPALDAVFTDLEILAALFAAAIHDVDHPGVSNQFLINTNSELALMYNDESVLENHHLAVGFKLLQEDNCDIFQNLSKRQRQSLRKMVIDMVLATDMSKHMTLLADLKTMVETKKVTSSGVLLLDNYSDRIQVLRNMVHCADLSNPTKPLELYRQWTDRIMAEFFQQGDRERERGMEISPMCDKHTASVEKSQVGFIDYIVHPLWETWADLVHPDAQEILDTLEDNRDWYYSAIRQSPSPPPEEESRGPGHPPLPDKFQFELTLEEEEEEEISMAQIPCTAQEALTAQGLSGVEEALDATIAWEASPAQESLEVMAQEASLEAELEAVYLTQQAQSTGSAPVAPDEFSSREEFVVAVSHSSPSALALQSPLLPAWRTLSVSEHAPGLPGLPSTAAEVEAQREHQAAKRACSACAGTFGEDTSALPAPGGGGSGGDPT
Chain of 3',5'-cyclic-AMP phosphodiesterase 4D (Q08499 whole entry): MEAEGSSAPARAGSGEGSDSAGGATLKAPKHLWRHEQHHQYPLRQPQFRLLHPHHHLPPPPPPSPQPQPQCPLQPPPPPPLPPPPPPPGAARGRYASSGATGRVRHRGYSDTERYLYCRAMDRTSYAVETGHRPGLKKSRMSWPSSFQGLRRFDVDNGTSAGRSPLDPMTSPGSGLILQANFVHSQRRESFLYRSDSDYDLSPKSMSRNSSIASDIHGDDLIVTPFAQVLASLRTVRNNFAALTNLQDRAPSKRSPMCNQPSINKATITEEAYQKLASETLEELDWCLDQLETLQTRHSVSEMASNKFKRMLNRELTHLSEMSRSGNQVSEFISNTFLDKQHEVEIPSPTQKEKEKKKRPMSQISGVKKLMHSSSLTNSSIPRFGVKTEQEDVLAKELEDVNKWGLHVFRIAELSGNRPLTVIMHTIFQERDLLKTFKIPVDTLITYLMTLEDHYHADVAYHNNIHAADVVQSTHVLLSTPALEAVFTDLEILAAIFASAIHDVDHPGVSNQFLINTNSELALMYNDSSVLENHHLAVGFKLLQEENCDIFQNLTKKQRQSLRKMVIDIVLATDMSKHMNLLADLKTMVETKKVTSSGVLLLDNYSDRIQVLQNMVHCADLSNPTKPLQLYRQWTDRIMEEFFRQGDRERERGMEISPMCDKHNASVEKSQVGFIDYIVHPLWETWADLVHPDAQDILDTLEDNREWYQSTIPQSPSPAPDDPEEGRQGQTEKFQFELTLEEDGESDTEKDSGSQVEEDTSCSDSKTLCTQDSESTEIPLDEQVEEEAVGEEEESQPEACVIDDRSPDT

Structure (SMILES)	pIC50 [1]	IC50 [3]	pIC50 [7]	solubility thermodynamic [8]	pIC50 [9]	further results
O=C(O)[C@H]1CC[C@H](c2cc3cccnc3c(-c3cccc(OC(F)(F)F)c3)n2)CC1	7.62	52 nM	6.97	6 µg/mL (≈ 14.4 µM)	7.37	Tmax [2]: 1.75 h; AUC [4]: 49.7 µM·h; ED50 [5]: 2 mg/kg; half-life [6]: 1.87 h; Cmax [10]: 10.5 µM; Activity [11]: Non-toxic
COc1cccc(-c2nc(N3CCC(C(=O)O)CC3)cc3cccnc23)c1	7.35	1930 nM	6.27	> 1000 µg/mL	6.21	–
N#Cc1cccc(-c2nc([C@H]3CC[C@H](C(=O)O)CC3)cc3cccnc23)c1	7.39	53 nM	6.80	–	7.03	bioavailability [12]: 92%; Therm_solubility [8]: 430 µg/mL
CSc1cccc(-c2nc([C@H]3CC[C@H](C(=O)O)CC3)cc3cccnc23)c1	8.22	19 nM	7.57	1100 µg/mL (≈ 2910 µM)	7.77	–
COc1cccc(-c2nc([C@H]3CC[C@H](C(=O)O)CC3)cc3cccnc23)c1	7.19	151 nM	6.62	–	6.81	Therm_solubility [8]: 150 µg/mL
O=C(O)[C@H]1CC[C@H](c2cc3cccnc3c(-c3cccc(F)c3)n2)CC1	–	–	–	–	–	inhibition [5]: Dose-dependent effect
CSc1cccc(-c2nc(N3CCC(C(=O)O)CC3)cc3cccnc23)c1	7.29	–	6.23	378 µg/mL (≈ 996 µM)	5.88	–
O=C([O-])[C@H]1CC[C@H](c2cc3cccnc3c(-c3cccc(OC(F)(F)F)c3)n2)CC1.[K+]	–	–	–	–	–	clearance [13]: 0.65 mL/min/kg; Cmax [14]: 3.6 µM; Tmax [15]: 7.42 h; Vd [16]: 0.36 L/kg; bioavailability [17]: 107%; AUC [18]: 84 µM·h; half-life [19]: 29 h
N#Cc1cccc(-c2nc([C@H]3CC[C@H](C(=O)[O-])CC3)cc3cccnc23)c1.[K+]	–	–	–	–	–	Tmax [20]: 25 h; AUC [21]: 1880 µM·h; Cmax [22]: 8.3 µM; clearance [23]: 0.22 mL/min/kg; half-life [24]: 193 h; Vd [25]: 0.25 L/kg
N#Cc1cccc(-c2nc(N3CCC(C(=O)O)CC3)cc3cccnc23)c1	7.72	851 nM	6.57	> 4000 µg/mL	6.77	clearance [13]: 1.16 mL/min/kg; Cmax [14]: 2.8 µM; Tmax [15]: 2.15 h; Vd [16]: 0.72 L/kg; F [26]: 158%; AUC [18]: 46.1 µM·h; half-life [19]: 23 h
